Data set [1] has as its target Voltage-dependent N-type calcium channel subunit alpha-1B (Homo sapiens, UniProt Q00975). Briefly: Inhibition of Cav2.2 in human SH-SY5Y cells assessed as inhibition of calcium influx preincubated 300 secs followed by addition of KCL/CaCl2 and measured for 300 secs in presence of Cav1 blocker nifedipine by calcium 6 dye based calcium influx assay. In kind it is cell-based. An outline of the steps: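 Native Cav2.2 in SH-SY5Y neuroblastoma cells seeded at 40000/well and grown 48 h at 37 °C, 5% CO2. Calcium 6 dye loading 30 min at 37 °C in HEPES buffer pH 7.4 with 0.1% BSA and 10 µM nifedipine. Compound added for 300 s, then 90 mM KCl/5 mM CaCl2, read 300 s (ex 470-495, em 515-575 nm). Top concentration 100 µM, 3-fold dilutions, 1% DMSO; cilnidipine control; n = 3.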

Data set [2] can be described thus: Metabolic stability in rat liver microsomes assessed intrinsic clearance per mg protein at 1 uM measured up to 60 mins in presence of NADPH by LC/HRMS analysis. The format is ADME, Microsome. The settings on record: 1 h. In general terms: Microsomes from liver hold many membrane-bound enzymes, among them those of drug oxidation.
Data set [3] is described as follows: Stability in Sprague-Dawley rat plasma assessed as parent compound remaining at 150 uM measured after 24 hrs at 37 degreeC by HPLC analysis. The format is ADME, cell-free. The settings on record: read-out: Stability.

Sequence of Voltage-dependent N-type calcium channel subunit alpha-1B (Q00975 whole entry): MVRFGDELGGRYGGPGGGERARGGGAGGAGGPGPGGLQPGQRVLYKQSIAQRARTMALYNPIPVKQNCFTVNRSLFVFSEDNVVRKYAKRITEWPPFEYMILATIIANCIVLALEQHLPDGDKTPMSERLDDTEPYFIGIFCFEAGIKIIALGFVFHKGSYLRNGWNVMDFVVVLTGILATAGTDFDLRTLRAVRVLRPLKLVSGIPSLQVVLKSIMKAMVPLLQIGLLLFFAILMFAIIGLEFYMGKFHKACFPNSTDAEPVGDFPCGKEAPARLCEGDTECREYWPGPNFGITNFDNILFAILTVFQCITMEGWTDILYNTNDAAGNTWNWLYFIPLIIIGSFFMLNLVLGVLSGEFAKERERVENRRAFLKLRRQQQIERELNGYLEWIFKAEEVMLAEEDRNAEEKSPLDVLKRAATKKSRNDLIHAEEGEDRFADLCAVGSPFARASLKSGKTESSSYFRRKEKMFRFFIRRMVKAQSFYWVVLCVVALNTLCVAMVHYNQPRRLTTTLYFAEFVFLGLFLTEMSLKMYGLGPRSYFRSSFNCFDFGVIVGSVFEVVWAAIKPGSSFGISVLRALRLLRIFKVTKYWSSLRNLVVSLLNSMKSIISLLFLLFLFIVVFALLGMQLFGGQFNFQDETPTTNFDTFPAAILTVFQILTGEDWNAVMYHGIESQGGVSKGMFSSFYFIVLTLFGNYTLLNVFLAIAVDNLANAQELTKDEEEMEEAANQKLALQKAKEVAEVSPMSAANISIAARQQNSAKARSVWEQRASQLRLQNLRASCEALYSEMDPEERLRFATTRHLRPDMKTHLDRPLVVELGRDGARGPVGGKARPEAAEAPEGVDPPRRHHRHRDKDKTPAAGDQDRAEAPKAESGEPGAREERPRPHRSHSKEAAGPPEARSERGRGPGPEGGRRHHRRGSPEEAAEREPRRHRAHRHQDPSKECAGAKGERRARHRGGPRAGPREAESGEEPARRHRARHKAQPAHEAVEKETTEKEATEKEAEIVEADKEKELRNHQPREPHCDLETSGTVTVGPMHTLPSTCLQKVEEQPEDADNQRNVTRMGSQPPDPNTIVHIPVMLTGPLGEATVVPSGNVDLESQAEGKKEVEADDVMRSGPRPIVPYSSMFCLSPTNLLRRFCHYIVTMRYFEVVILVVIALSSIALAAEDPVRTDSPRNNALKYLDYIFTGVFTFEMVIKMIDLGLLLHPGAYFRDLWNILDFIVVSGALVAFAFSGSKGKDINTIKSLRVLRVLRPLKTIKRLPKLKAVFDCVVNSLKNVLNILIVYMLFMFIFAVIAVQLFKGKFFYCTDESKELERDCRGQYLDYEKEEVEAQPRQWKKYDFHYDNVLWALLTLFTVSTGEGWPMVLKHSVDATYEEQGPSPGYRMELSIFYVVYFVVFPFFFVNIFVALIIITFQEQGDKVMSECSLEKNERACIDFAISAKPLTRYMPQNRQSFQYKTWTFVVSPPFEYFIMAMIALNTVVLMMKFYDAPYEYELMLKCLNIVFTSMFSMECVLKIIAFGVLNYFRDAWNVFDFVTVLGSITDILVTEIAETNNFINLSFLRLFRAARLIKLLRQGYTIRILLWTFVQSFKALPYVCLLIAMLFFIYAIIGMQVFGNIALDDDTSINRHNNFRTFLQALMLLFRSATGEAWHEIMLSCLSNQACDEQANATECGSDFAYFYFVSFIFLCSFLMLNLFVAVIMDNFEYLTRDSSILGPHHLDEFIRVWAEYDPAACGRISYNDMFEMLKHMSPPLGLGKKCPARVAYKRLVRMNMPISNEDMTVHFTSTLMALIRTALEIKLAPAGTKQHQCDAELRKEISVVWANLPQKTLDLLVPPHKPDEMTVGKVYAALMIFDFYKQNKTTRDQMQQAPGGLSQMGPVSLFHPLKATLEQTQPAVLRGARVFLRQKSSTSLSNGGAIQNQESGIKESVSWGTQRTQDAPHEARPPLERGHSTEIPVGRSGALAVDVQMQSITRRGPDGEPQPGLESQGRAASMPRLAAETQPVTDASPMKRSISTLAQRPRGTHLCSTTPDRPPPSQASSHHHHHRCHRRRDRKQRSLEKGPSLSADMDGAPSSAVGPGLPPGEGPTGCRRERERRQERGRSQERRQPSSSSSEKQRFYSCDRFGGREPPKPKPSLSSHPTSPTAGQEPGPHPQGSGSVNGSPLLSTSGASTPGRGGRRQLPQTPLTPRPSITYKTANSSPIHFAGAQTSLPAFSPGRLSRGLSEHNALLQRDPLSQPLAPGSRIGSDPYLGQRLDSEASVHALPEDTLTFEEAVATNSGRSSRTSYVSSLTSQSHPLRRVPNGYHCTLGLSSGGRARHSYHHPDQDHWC

With `O=S(=O)(c1ccc(NCCCN2CCOCC2)cc1)N1c2ccccc2Oc2ccccc21`, in data set [1], the IC50 (usually the concentration at which inhibition is half-maximal) came to 20.8 µM. Regarding `O=C(O)C(F)(F)F.O=S(=O)(c1ccc(OCCCN2CCOCC2)cc1)N1c2ccccc2Oc2ccccc21`, the IC50 in data set [1] was determined as 29 µM. The CLint in data set [2] amounted to 239 µL/min/mg. For the same compound, the remaining at 24 h, 150 µM in data set [3] is over 90%. As for `O=S(=O)(c1ccc(NCCCn2ccnc2)cc1)N1c2ccccc2Oc2ccccc21`, the IC50 in data set [1] was determined as 13.7 µM. Consider `CN(C)CCCOc1ccc(S(=O)(=O)N2c3ccccc3Oc3ccccc32)cc1.O=C(O)C(F)(F)F`, for which the IC50 in data set [1] was found to be 4.3 µM. Also, in data set [2], the CLint was determined as 105 µL/min/mg. Further, in data set [3], the remaining at 24 h, 150 µM was over 90%.

With `COCCCOc1ccc(S(=O)(=O)N2c3ccccc3Oc3ccccc32)cc1`, the half-maximal inhibitory concentration (IC50) in data set [1] stood at 172 µM. On the same count and under the same terms, then `CN(C)CCCN(C)c1ccc(S(=O)(=O)N2c3ccccc3Oc3ccccc32)cc1`, with 18.7 µM. On to `O=C(O)C(F)(F)F.O=S(=O)(c1ccc(OCCCN2CCCC2)cc1)N1c2ccccc2Oc2ccccc21`, for which, in data set [1], the IC50 turned out to be 8 µM. Moreover, the CLint in data set [2] is 83 µL/min/mg. The remaining at 24 h, 150 µM in data set [3] is over 90%.

On to `CNCCCNc1ccc(S(=O)(=O)N2c3ccccc3Oc3ccccc32)cc1`, for which, in data set [1], the IC50 was determined as 10.9 µM. Consider `O=S(=O)(c1ccc(NCCCN2CCCC2)cc1)N1c2ccccc2Oc2ccccc21`, for which, in data set [1], the IC50 was found to be 4.4 µM. On to `CNCCCOc1ccc(S(=O)(=O)N2c3ccccc3Oc3ccccc32)cc1.O=C(O)C(F)(F)F`, for which the 50% inhibitory concentration (IC50) in data set [1] came out at 4.6 µM. Also, in data set [2], the CLint was 34 µL/min/mg. Further, the remaining at 24 h, 150 µM in data set [3] worked out at 73%. Turning to `CN(C)CCCNc1ccc(S(=O)(=O)N2c3ccccc3Oc3ccccc32)cc1`, the IC50 in data set [1] is 9.1 µM.

Take `O=C(O)C(F)(F)F.O=S(=O)(c1ccc(OCCCn2ccnc2)cc1)N1c2ccccc2Oc2ccccc21`: in data set [1], the IC50 amounted to 48.7 µM. Besides, in data set [2], the CLint worked out at 132 µL/min/mg. Besides, the remaining at 24 h, 150 µM in data set [3] was over 90%. For the compound `O=C(O)C(F)(F)F.O=S(=O)(c1ccc(OCCCN2CCCCC2)cc1)N1c2ccccc2Oc2ccccc21`, the IC50 in data set [1] was found to be 7.6 µM. Also, the CLint in data set [2] turned out to be 97 µL/min/mg. In addition, the remaining at 24 h, 150 µM in data set [3] was over 90%. On to `O=S(=O)(c1ccc(NC2CCNCC2)cc1)N1c2ccccc2Oc2ccccc21`, for which the IC50 in data set [1] was 19.9 µM. The same measure, in the same setting: then `O=S(=O)(c1ccc(NCCCN2CCCCC2)cc1)N1c2ccccc2Oc2ccccc21`, with 15.2 µM.

Source of the values: ChEMBL document CHEMBL5576111, “N-Sulfonylphenoxazines as neuronal calcium ion channel blockers” (RSC Med Chem, 2024).
